Compound activity deposited in PubChem BioAssay by The Scripps Research Institute Molecular Screening Center.
TAAR1 antagonist = human TAAR1 antagonists, primary screen, Fluo-8 calcium fluorescence, CHO RD-HGA16 cells. hit rate 1.5% among 360,000. inhibition, % at 3 µM. antagonist;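 active = inhibition above a per-plate cutoff, the mean inhibition of test compounds on that plate plus 3 SD, cut at about 49% in these data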;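 also: 0% = DMSO plus EC80 beta-PEA response and 100% = DMSO alone without agonist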
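Test system: CHO RD-HGA16 cells bearing hTAAR1 | Reagent: β-PEA, EC80 | Compound dosing: 3 µM, single point | Schedule: Dye loading 75 min at 37 °C, then 30 min room temperature | Signal: Calcium fluorescence with Fluo-8 | Evaluation: Percent inhibition of PEA-evoked calcium signal, max/basal emission ratio | Control set: DMSO-only wells and EC80 β-PEA-stimulated wells | Repeats: Singlicate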
V1R ag counter = agonists of human V1a receptor, primary screen, counter-screen for OXTR agonist project, fluorescence, CHO-V1R cells; AID 2797, 2010; activation, % at 3 µM; Fluo-8 calcium fluorescence, agonist mode; 0% DMSO, 100% 3 nM vasopressin; hit rate 0.25% among 320,000;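 active = activation above the mean activation of all tested compounds plus 3 SD, per screening run, cut at about 20% in these data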;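 also: signal is peak over basal fluorescence ratio across a 100 second FLIPR read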
Target sequence (P37288 whole entry, looked up): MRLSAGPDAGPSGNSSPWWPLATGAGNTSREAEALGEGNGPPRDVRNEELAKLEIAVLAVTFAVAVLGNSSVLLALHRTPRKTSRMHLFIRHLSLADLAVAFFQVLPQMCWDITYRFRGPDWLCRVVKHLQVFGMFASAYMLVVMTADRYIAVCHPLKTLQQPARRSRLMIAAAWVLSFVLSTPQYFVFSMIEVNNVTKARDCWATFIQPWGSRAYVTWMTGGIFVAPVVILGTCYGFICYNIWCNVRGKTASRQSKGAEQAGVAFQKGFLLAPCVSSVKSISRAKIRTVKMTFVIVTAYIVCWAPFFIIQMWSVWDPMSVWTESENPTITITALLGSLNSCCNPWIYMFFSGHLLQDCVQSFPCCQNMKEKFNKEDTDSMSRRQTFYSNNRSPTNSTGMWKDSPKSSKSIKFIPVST
TAAR1 ag = human TAAR1 agonists, primary screen, Fluo-8 calcium fluorescence, CHO RD-HGA16 cells; Trace amine-associated receptor 1 (Homo sapiens), Q96RJ0; vehicle wells 0%, saturating PEA agonist 100%; activation, % at 3 µM; hit rate 0.99% among 360,000; AID 624467, 2012;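 active = activation above the mean activation of all test compounds in the run plus 3 SD, cut at about 38% in these data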
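test system = CHO RD-HGA16 cells carrying human TAAR1 plus Gα16 | schedule = 17-24 h seeding, 75 min 37 °C dye, 30 min RT | compound dosing = 3 µM single concentration | control set = DMSO and PEA EC100 | replicates = n 1 | signal = Fluo-8 fluorescence, 5 s baseline then 140 s kinetic read | measure = percent activation vs PEA EC100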
OXTR potentiator = human OXTR potentiators, primary screen, fluorescence, CHO-OTR cells, Fluo-8 calcium; Oxytocin receptor (Homo sapiens), P30559; Fluo-8 calcium fluorescence, potentiator mode; 0% = oxytocin EC15, 100% = EC100; activation, % at 3 µM; hit rate 0.061% among 320,000;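 active = activation above that plate's cutoff, the mean activation of tested compounds plus 3 SD, cut at about 6.6% in these data, passing the limit was not always enough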;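 also: 100% uses oxytocin at 75 nM as the full agonist control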
Target sequence (P30559 whole entry, looked up): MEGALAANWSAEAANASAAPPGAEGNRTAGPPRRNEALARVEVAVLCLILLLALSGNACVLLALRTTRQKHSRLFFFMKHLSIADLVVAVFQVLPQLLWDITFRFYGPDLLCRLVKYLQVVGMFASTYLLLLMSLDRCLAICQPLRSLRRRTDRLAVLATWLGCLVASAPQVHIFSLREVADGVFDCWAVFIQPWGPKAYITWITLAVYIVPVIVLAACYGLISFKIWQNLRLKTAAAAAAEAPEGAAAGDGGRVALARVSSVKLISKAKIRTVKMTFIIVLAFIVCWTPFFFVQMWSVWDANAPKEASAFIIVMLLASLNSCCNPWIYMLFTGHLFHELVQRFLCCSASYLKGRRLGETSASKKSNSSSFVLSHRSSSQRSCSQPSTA
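Material: CHO-OTR cells, human receptor; compound dosing: single dose, 3.0 µM nominal final compound concentration; schedule: 6 min compound pre-incubation at room temperature, 100 s kinetic read; measured by: kinetic Fluo-8 calcium fluorescence; read-out basis: % activation vs EC15 and EC100 oxytocin; controls: EC15 oxytocin alone as 0%, 75 nM oxytocin as 100%; replicates: singlicate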
OXTR agonist = human OXTR agonists, primary screen, fluorescence, CHO-OTR cells, Fluo-8 calcium | Oxytocin receptor (Homo sapiens), P30559 | Fluo-8 calcium fluorescence; normalized: DMSO 0%, oxytocin 100% | activation, % at 3 µM | hit rate 0.32% among 320,000;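 active = activation above the mean of all tested compounds plus 3 SD, cutoff set per screening run, cut at about 20% in these data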;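 also: peak over basal fluorescence ratio from a 100 s FLIPR kinetic read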
OXTR ag confirm = human OXTR agonists, confirmation, fluorescence, CHO-OTR cells, triplicate | shares compounds with OXTR agonist | Fluo-8 calcium fluorescence, agonist | activation, % at 3 µM | hit rate 20% among 390;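 active = mean activation above about 20% derived from the earlier single-dose screen, limit read from the data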;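 also: peak over minimum fluorescence ratio per well during a 100 second FLIPR read; 0% = DMSO alone and 100% = oxytocin high control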
V1aR counter 3x = V1a receptor agonists, calcium signal, counter-screen for OXTR agonist project, triplicate, fluorescence, CHO-V1R cells. shares compounds with OXTR agonist. Fluo-8 calcium fluorescence. activation, % at 3 µM. hit rate 10% among 390. AID 434991, 2010;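 active = mean activation over triplicate exceeds the hit threshold set in the earlier primary screen, cut at about 20% in these data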;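 also: peak over basal fluorescence ratio within a 100 second read; 0% = DMSO alone and 100% = 3 nM vasopressin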
OXTR pot cf = human OXTR potentiators, confirmation, fluorescence, CHO-OTR cells, triplicate. AID 434985, 2010. shares compounds with OXTR potentiator. Fluo-8 calcium fluorescence, potentiation; scaled from low-dose to maximal oxytocin. activation, % at 3 µM. 180 tested, under 10 active;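 active = mean percent activation over triplicates above a cutoff set from solvent-only control plates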;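 also: compounds tested in the presence of an EC15 dose of oxytocin; 0% = EC15 oxytocin with DMSO and 100% = EC100 oxytocin with DMSO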
TAAR1 ag confirm = human TAAR1 agonists, retest of hits, confirmation, Fluo-8 calcium fluorescence, CHO RD-HGA16 cells; shares compounds with TAAR1 ag; scaled: DMSO 0%, maximal phenethylamine 100%; activation, % at 3 µM; hit rate 82% among 2,400; AID 651783, 2012;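 active = activation above a cutoff set at the run's mean compound activation plus 3 SD, cut at about 39% in these data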
Ga16 ag counter = nonselective calcium mobilization agonists, CHO-Ga16 cells, counter-screen for hTAAR1 agonist project, cell-based, fluorescence, CHO-Ga16 parental line; Fluo-8 calcium fluorescence; normalized to maximal ATP response, DMSO zero; AID 651787, 2012; activation, % at 3 µM; shares compounds with TAAR1 ag; hit rate 50% among 2,400;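 active = activation above the run cutoff, the mean activation over all tested wells plus 3 SD, cut at about 12% in these data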;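 also: 0% = DMSO wells and 100% = maximal ATP response on the peak over basal ratio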
TAAR1 desensitize = TAAR1 desensitization by agonist hits, confirmation, counter-screen for TAAR1 agonist project, cell-based, fluorescence, tachyphylaxis | shares compounds with TAAR1 ag | CHO RD-HGA16 hTAAR1, Fluo-8 calcium, beta-PEA response inhibition | inhibition, % at 3 µM | hit rate 46% among 2,400;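 active = inhibition above the run cutoff, the mean inhibition of all test compounds plus 3 SD, cut at about 49% in these data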;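 also: beta-PEA stimulus applied at its EC80; loss of beta-PEA calcium signal after compound pretreatment read as receptor desensitization; 0% = DMSO with beta-PEA at EC80 and 100% = DMSO alone without agonist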
Ga16 antag count = inhibition of ATP-evoked calcium response in CHO-Ga16 cells, counter-screen for TAAR1 agonist project, cell-based, fluorescence; shares compounds with TAAR1 ag; CHO-Ga16 ATP-induced calcium, Fluo-8 fluorescence; inhibition, % at 3 µM; hit rate 39% among 2,400;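 active = inhibition above the plate's mean compound inhibition plus 3 SD, computed per plate, cut at about 22% in these data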;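 also: 0% = EC80 ATP with DMSO and 100% = DMSO wells without ATP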
An asterisk follows results filed as active; · = not tested or not shown. The list is not random: actives were taken first. Their share in the collection is about 2.3%.

SMILES	TAAR1 antagonist	V1R ag counter	TAAR1 ag	OXTR potentiator	OXTR agonist	OXTR pot cf	others
N#C/C(=C\c1ccc(O)cc1)C(=O)NCc1cccc(Cl)c1	38	18	63*	-9	20*	·	OXTR ag confirm=14;V1aR counter 3x=10;TAAR1 ag confirm=75*;Ga16 ag counter=37*;TAAR1 desensitize=36;Ga16 antag count=26*
S=c1[nH]nc(-c2ccncc2)n1/N=C/c1cn(-c2ccccc2)nc1-c1ccccc1	12	1	82*	20*	0	7.5*	TAAR1 ag confirm=76*;Ga16 ag counter=17*;TAAR1 desensitize=61*;Ga16 antag count=14
Cc1[nH]c(=O)c(C#N)c(C)c1CSc1ncccn1	-7	1	1	-1	0	·
C=CCN(CC=C)S(=O)(=O)c1ccc(NC(=S)NC(=O)c2ccc(-c3ccccc3)cc2)cc1	-31	0	5	-5	1	·
Cc1occc1C(=O)N/N=C/c1ccc(N(C)C)cc1	9	0	8	-10	0	·
COc1cccc(NC(=O)Nc2ccncc2)c1	-9	1	17	5	2	·
COCCOc1ccc(C(F)(F)F)cc1NC(=O)c1ccccc1	11	-1	3	14*	-2	-2
Cc1nnc(NC(=O)c2cc(-c3ccncc3)nc3c(C)cccc23)s1	-29	-1	0	15*	-1	5
Brc1ccc(-c2nnc(-c3ccccc3Br)o2)cc1	-9	0	4	-2	0	·
O=C(NC(=S)Nc1ccccc1N1CCCC1)c1ccc(-c2cccc([N+](=O)[O-])c2)o1	-12	-1	14	11*	0	-7
Cc1nn(C)cc1C(C(=O)NC1CCCCC1)N(C(=O)Cc1cccs1)c1ccc(F)cc1 (centres undefined)	5	1	13	4	-1	·
c1ccc2c(c1)CC(N1CCCCC1)c1ccccc1S2 (centres undefined)	-17	-2	-2	15	-1	·
CCOc1ccc(CCNC(=O)COC(=O)c2cc(OC)cc(OC)c2)cc1OCC	-14	-1	-2	9.8*	-2	-3
COC(=O)c1c(C(=O)OC)c(-c2ccc(F)cc2)n2c1CS(=O)(=O)C2	9	0	0	-12	-1	·
COC(=O)C1CC(Cl)CN1c1ncc(C(F)(F)F)cc1Cl (centres undefined)	-2	-1	0	16*	-3	-2
COc1cccc(NC(=O)CNC(=O)Cn2cnc3sc(C)c(C)c3c2=O)c1	6	3	1	-5	0	·
CC(C)(C)OC(=O)N1CCC(CC2CC(c3ccccc3)=NO2)(C(=O)NCc2ccccc2)CC1 (centres undefined)	30	0	7	4	-1	·
O=C(c1ccc(F)cc1F)N1CCN(c2ncccn2)CC1	-1	1	6	-9	6	·
Cc1cc(OCC(=O)NCc2ccccn2)c2c(C)c(C)c(=O)oc2c1	-2	1	-1	-7	2	·
CC(=O)c1ccc2c3c(cccc13)C(=O)N(CCc1ccccc1)C2=O	·	0	·	-5	0	·	Ga16 ag counter=2;Ga16 antag count=9
CC(C)Sc1nc2c([nH]1)c(=N)ncn2Cc1ccccc1	15	0	-1	-12	-1	·
Cc1ccc2nc(N(CCCN(C)C)C(=O)CCc3ccccc3)sc2c1	5	9	24	-10	23*	·	OXTR ag confirm=4;V1aR counter 3x=1
O=C(Cn1ncc2ccccc21)N1CCc2ccccc21	-13	0	1	12*	-1	-6
Cn1c(=O)c2c(nc(Br)n2CC(=O)C23CC4CC(CC(C4)C2)C3)n(C)c1=O	30	0	18	10*	-1	-4
Cc1cccc(C(C)C)c1NC(=O)COC(=O)c1cc2ccccc2oc1=O	-9	2	4	2	2	·
SMILES	TAAR1 antagonist	V1R ag counter	TAAR1 ag	OXTR potentiator	OXTR agonist	OXTR pot cf	others
CC(=O)N1CCN(S(=O)(=O)c2cccc(C(=O)OCN3C(=O)c4ccccc4C3=O)c2)CC1	-5	1	6	11*	2	-6
CC1(c2ccc(OC(F)F)cc2)NC(=O)N(CC(=O)Nc2ccc(Cl)cc2F)C1=O (centres undefined)	55*	19	96*	-16	34*	·	OXTR ag confirm=24*;V1aR counter 3x=22*;TAAR1 ag confirm=91*;Ga16 ag counter=47*;TAAR1 desensitize=53*;Ga16 antag count=43*
Cc1ccc(SCc2cc(=O)n3[nH]cnc3n2)cc1	-19	-1	20	9.8*	1	-4
Cc1c2ccccc2nc2c(F)c(NC(C)C)c(F)c(F)c12	17	11	6	-6	20*	·	OXTR ag confirm=51*;V1aR counter 3x=66*
COc1ccc(C2=Nc3ccccc3N(C(=O)c3ccc(C)cc3)C2C(=O)NCc2ccccc2)cc1 (centres undefined)	-37	·	0	·	·	·
CCc1cc(Cn2nc(-c3ccccc3)cc2C(=O)NCCOC)on1	-3	1	13	-4	0	·
